{"data": "Published values gathered from unrelated publications", "target": "Insulin-like growth factor 1 receptor (IGF1R, Homo sapiens, UniProt P08069)", "note": "Compare with care: the assays were run in different laboratories."}
{"Structure (SMILES)": "Cc1cc(NC(=O)c2cccc3cc(-c4cccc5[nH]nc(N)c45)ccc23)ccc1F", "test": "enzyme activity, inhibitor", "conditions": "0.1 µM", "quantity": "activity vs control", "value": "143%"}
{"Structure (SMILES)": "O=C1NC(=O)c2cc(Nc3ccc(F)cc3)c(Nc3ccc(F)cc3)cc21", "test": "cell-free assay", "conditions": "0.5 µM", "quantity": "remaining signal", "value": "102%"}
{"Structure (SMILES)": "CNC(=O)c1ccc(Nc2ncc(C(F)(F)F)c(NCc3nccnc3N(C)S(C)(=O)=O)n2)cc1", "test": "cell-free assay, competition with immobilised ligand", "conditions": "0.1 µM", "quantity": "remaining binding", "value": "84%"}
{"Structure (SMILES)": "O=C1Nc2ccc(Cl)cc2C1=Cc1cc(Cl)c(O)c(Cl)c1", "test": "cell-free assay", "conditions": "0.5 µM", "quantity": "remaining signal", "value": "98.3%"}
{"Structure (SMILES)": "Cc1ccc(C(=O)NCc2ccsc2)cc1C#Cc1cn(C(C)C)c2ncnc(N)c12", "test": "enzyme activity, inhibitor", "conditions": "1 µM", "quantity": "activity vs control", "value": "75%"}
{"Structure (SMILES)": "O=C(CSc1nc2nccnc2c(=O)n1CCc1ccccc1)Nc1nccs1", "test": "enzyme activity, inhibitor", "conditions": "10 µM", "quantity": "inhibition", "value": "12%"}
{"Structure (SMILES)": "CN1CC(Oc2cnc(C#N)cc2-c2ccn3nc(NC(=O)C4CC4)cc3c2)C1", "test": "enzyme activity, inhibitor", "conditions": "1 µM", "quantity": "inhibition", "value": "9%"}
{"Structure (SMILES)": "C=CC(=O)Nc1cc(Nc2nccc(Nc3cc(Cl)c(F)cc3C(C)(C)O)n2)c(OC)cc1N1CC[C@@H](N(C)C)C1", "test": "enzyme activity, inhibitor", "conditions": "1 µM", "quantity": "inhibition", "value": "35%"}
{"Structure (SMILES)": "Cc1ccc(NC(=O)c2ccc(C)c(C(F)(F)F)c2)cc1C#Cc1nn(C2CCC(O)CC2)c2ncnc(N)c12 (stereo not drawn)", "test": "cell-free assay", "conditions": "10 µM", "quantity": "remaining signal", "value": "66%"}
{"Structure (SMILES)": "N#Cc1ccc(Nc2ccc3[nH]c(=O)[nH]c3c2)c(Cl)c1", "test": "cell-free assay, competition with immobilised ligand", "conditions": "1 µM", "quantity": "remaining binding", "value": "99%"}
{"Structure (SMILES)": "CCN(CC)CCNC(=O)c1c(C)[nH]c(/C=C2\\C(=O)Nc3ccc(F)cc32)c1C", "test": "enzyme activity, inhibitor", "conditions": "10 µM", "quantity": "inhibition", "value": "81%"}
{"Structure (SMILES)": "CNc1cccc2cc(C(=O)Nc3ccc(C(=O)O)cc3)c(=O)[nH]c12", "test": "enzyme activity, inhibitor", "conditions": "10 µM", "quantity": "inhibition", "value": "5.2%"}
{"Structure (SMILES)": "CNC(=O)c1cc(Oc2ccc(NC(=O)Nc3ccc(Cl)c(C(F)(F)F)c3)cc2)ccn1", "test": "enzyme activity, inhibitor", "conditions": "0.3 µM", "quantity": "inhibition", "value": "-3%"}
{"Structure (SMILES)": "CCS(=O)(=O)c1cc2cc(C[C@@](O)(CC(C)(C)c3ccc(F)cc3C(N)=O)C(F)(F)F)[nH]c2cn1", "test": "cell-free assay, competition with immobilised ligand", "conditions": "1 µM", "quantity": "remaining binding", "value": "100%"}
{"Structure (SMILES)": "CNCc1ccc(-c2cc(-c3nc(-c4ccc(S(=O)(=O)C(C)C)cc4)cnc3N)on2)cc1", "test": "enzyme activity, inhibitor", "conditions": "0.4 µM", "quantity": "inhibition", "value": "0%"}
{"Structure (SMILES)": "Cc1cc(-n2nc(Cc3cc(F)cc(C(F)(F)F)c3)nc2C)ccc1C(N)=O", "test": "cell-free assay, competition with immobilised ligand", "conditions": "1 µM", "quantity": "remaining binding", "value": "98%"}
{"Structure (SMILES)": "Cc1ccc(C(=O)Nc2ccc(CN3CCN(C)CC3)c(C(F)(F)F)c2)cc1C#Cc1cnc2cccnn12", "test": "cell-free assay", "conditions": "23.5 nM", "quantity": "remaining signal", "value": "84%"}
{"Structure (SMILES)": "CN(C(=O)c1ccccc1)c1cc(N(C)c2ccc3c(c2)CCc2ccc(C(=O)NCCN4CCOCC4)cc2C3=O)ccc1F", "test": "cell-free assay, competition with immobilised ligand", "conditions": "1 µM", "quantity": "remaining binding", "value": "90%"}
{"Structure (SMILES)": "Nc1ncnc2occ(-c3ccc(NC(=O)Nc4cc(C(F)(F)F)ccc4F)cc3)c12", "test": "cell-free assay", "conditions": "20 µM", "quantity": "remaining signal", "value": "13%"}
{"Structure (SMILES)": "O=C(NCc1ncc(C(F)(F)F)cc1Cl)c1ccc2c(c1)C1(CCS(=O)(=O)CC1)[C@@H](C1CC1)N2S(=O)(=O)c1ccc(F)cc1", "test": "cell-free assay, competition with immobilised ligand", "conditions": "1 µM", "quantity": "remaining binding", "value": "88%"}
{"Structure (SMILES)": "COc1cc2ncnc(Nc3ccc(Oc4ccccc4)cc3C)c2cc1OC", "test": "enzyme activity, inhibitor", "conditions": "1 µM", "quantity": "inhibition", "value": "1%"}
